According to ChEMBL document CHEMBL1140485, “MexAB-OprM specific efflux pump inhibitors in Pseudomonas aeruginosa. Part 7: highly soluble and in vivo active quaternary ammonium analogue D13-9001, a potential preclinical candidate” (Bioorg Med Chem, 2007):
Values after ≈ are worked out from the molar mass of the structure shown. Each block holds one compound with its values, some of them ahead of it.

Legend:
[1] = Clearance (0 to infinity) in cynomolgus monkey at 5 mg/kg, iv; assay type: ADME, organism-based, Macaca fascicularis; design: dose 5 mg/kg, route intravenous; settings: in vivo
Procedure, shortened: (§1)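 Monkeys received a 1 h intravenous infusion at 1 or 5 mg/kg in 10 mL/kg saline. Plasma was processed as for the rat samples: centrifuged, stored at −20 °C, then MeCN extraction with propranolol internal standard.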

Pseudomonas aeruginosa [2] = assay: Inhibition of Pseudomonas aeruginosa PAM1723 MexAB-OprM assessed as drug level required to decrease MIC of aztreonam
Procedure, shortened: (§2)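 P. aeruginosa PAM1723 overexpresses MexAB-OprM, with MexCD-OprJ and MexEF-OprN disrupted. The partner antibiotic's MIC was measured with and without inhibitor by NCCLS broth microdilution in Mueller–Hinton broth. Inoculum was 1 × 10⁶ CFU/mL, incubated 18 h at 37 °C, and growth was read visually. The value is the minimum inhibitor concentration that lowers the partner's MIC 8-fold (MPC₈).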

Pseudomonas aeruginosa [3] = assay: Inhibition of Pseudomonas aeruginosa PAM1723 MexAB-OprM assessed as drug level required to decrease MIC of levofloxacin in presence of 0.125% HAS; procedure, shortened: as §2
Rattus norvegicus [4] = assay: Volume of distribution at steady state (0 to infinity) in Sprague-Dawley rat at 5 mg/kg, iv; assay type: ADME, organism-based; design: dose 5 mg/kg, route intravenous; settings: in vivo
Procedure, shortened: (§3)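 Rats received a 2 h intravenous infusion at 1.25, 5 or 20 mg/kg, given with AZT 1000 mg/kg in 40 mL/kg 0.0005 N NaOH-saline. Blood was drawn at 40, 80 and 120 min into the infusion, then 0.25, 0.5, 1, 2 and 4 h after it ended. Plasma was stored at −20 °C and extracted with MeCN using propranolol as internal standard.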

[5] = AUC (0 to infinity) in Sprague-Dawley rat at 5 mg/kg, iv; assay type: ADME, organism-based; design: time infinity, dose 5 mg/kg, route intravenous; settings: plasma
Procedure, shortened: (§4)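 Rats (SD) given compound by 2 h intravenous infusion with AZT 1000 mg/kg, in 40 mL/kg 0.0005 N NaOH-saline. Blood sampled at 40, 80 and 120 min into infusion and 0.25, 0.5, 1, 2 and 4 h after its end. Plasma stored at −20 °C, spiked with propranolol internal standard, extracted with MeCN and centrifuged before analysis.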

Pseudomonas aeruginosa [6] = assay: Inhibition of Pseudomonas aeruginosa PAM1723 MexAB-OprM assessed as drug level required to decrease MIC of levofloxacin; procedure, shortened: as §2
[7] = Drug level in Sprague-Dawley rat serum at 20 mg/kg, iv after 2 hrs; assay type: ADME, organism-based; design: dose 20 mg/kg, route intravenous; settings: read-out: Activity; procedure, shortened: as §3
Rattus norvegicus [8] = assay: Mean residential time (0 to infinity) in Sprague-Dawley rat at 20 mg/kg, iv; assay type: ADME, organism-based; design: dose 20 mg/kg, route intravenous; settings: in vivo; procedure, shortened: as §3
Rattus norvegicus [9] = assay: Volume of distribution at steady state (0 to infinity) in Sprague-Dawley rat at 1.25 mg/kg, iv; assay type: ADME, organism-based; design: dose 1.25 mg/kg, route intravenous; settings: in vivo; procedure, shortened: as §3
[10] = Volume of distribution at steady state (0 to infinity) in cynomolgus monkey at 1 mg/kg, iv; assay type: ADME, organism-based, Macaca fascicularis; design: dose 1 mg/kg, route intravenous; settings: in vivo, read-out: Vdss; procedure, shortened: as §1
Rattus norvegicus [11] = assay: Half life in Sprague-Dawley rat at 5 mg/kg, iv; assay type: ADME, organism-based; design: dose 5 mg/kg, route intravenous; settings: in vivo; procedure, shortened: as §3
Rattus norvegicus [12] = assay: Volume of distribution at steady state (0 to infinity) in Sprague-Dawley rat at 20 mg/kg, iv; assay type: ADME, organism-based; design: dose 20 mg/kg, route intravenous; settings: in vivo; procedure, shortened: as §3
[13] = Drug level in cynomolgus monkey serum at 5 mg/kg, iv after 1 hr; assay type: ADME, organism-based, Macaca fascicularis; design: dose 5 mg/kg, route intravenous; settings: read-out: Activity; procedure, shortened: as §1
[14] = Drug level in cynomolgus monkey serum at 1 mg/kg, iv after 1 hr; assay type: ADME, organism-based, Macaca fascicularis; design: dose 1 mg/kg, route intravenous; settings: read-out: Activity; procedure, shortened: as §1
[15] = Half life in cynomolgus monkey at 5 mg/kg, iv; assay type: ADME, organism-based, Macaca fascicularis; design: dose 5 mg/kg, route intravenous; settings: in vivo; procedure, shortened: as §1
[16] = Aqueous solubility at pH 6.8; assay type: physicochemical; settings: buffer
Rattus norvegicus [17] = assay: Mean residential time (0 to infinity) in Sprague-Dawley rat at 1.25 mg/kg, iv; assay type: ADME, organism-based; design: dose 1.25 mg/kg, route intravenous; settings: in vivo; procedure, shortened: as §3
[18] = Half life in cynomolgus monkey at 1 mg/kg, iv; assay type: ADME, organism-based, Macaca fascicularis; design: dose 1 mg/kg, route intravenous; settings: in vivo; procedure, shortened: as §1
[19] = Mean residential time (0 to infinity) in cynomolgus monkey at 5 mg/kg, iv; assay type: ADME, organism-based, Macaca fascicularis; design: dose 5 mg/kg, route intravenous; settings: in vivo; procedure, shortened: as §1
Rattus norvegicus [20] = assay: Half life in Sprague-Dawley rat at 1.25 mg/kg, iv; assay type: ADME, organism-based; design: dose 1.25 mg/kg, route intravenous; settings: in vivo; procedure, shortened: as §3
Mus musculus [21] = assay: Toxicity in mouse assessed as lethal effect at 100 mg/kg, iv; assay type: organism-based; design: dose 100 mg/kg, route intravenous; settings: in vivo
Procedure, shortened: (§5)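 Mice received a single intravenous dose at 50 or 100 mg/kg in groups of three. The read-out was the number of deaths per group.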

[22] = AUC (0 to infinity) in cynomolgus monkey at 5 mg/kg, iv; assay type: ADME, organism-based, Macaca fascicularis; design: time infinity, dose 5 mg/kg, route intravenous; settings: plasma
Procedure, shortened: (§6)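 Monkeys given compound alone by 1 h intravenous infusion in 10 mL/kg saline. Plasma prepared and analysed as in the rat study: propranolol internal standard, MeCN extraction, centrifugation.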

[23] = Volume of distribution at steady state (0 to infinity) in cynomolgus monkey at 5 mg/kg, iv; assay type: ADME, organism-based, Macaca fascicularis; design: dose 5 mg/kg, route intravenous; settings: in vivo, read-out: Vdss; procedure, shortened: as §1
[24] = AUC (0 to infinity) in Sprague-Dawley rat at 20 mg/kg, iv; assay type: ADME, organism-based; design: time infinity, dose 20 mg/kg, route intravenous; settings: plasma; procedure, shortened: as §4
[25] = Drug level in Sprague-Dawley rat serum at 5 mg/kg, iv after 2 hrs; assay type: ADME, organism-based; design: dose 5 mg/kg, route intravenous; settings: read-out: Activity; procedure, shortened: as §3
Rattus norvegicus [26] = assay: Mean residential time (0 to infinity) in Sprague-Dawley rat at 5 mg/kg, iv; assay type: ADME, organism-based; design: dose 5 mg/kg, route intravenous; settings: in vivo; procedure, shortened: as §3
[27] = Drug level in Sprague-Dawley rat serum at 1.25 mg/kg, iv after 2 hrs; assay type: ADME, organism-based; design: dose 1.25 mg/kg, route intravenous; settings: read-out: Activity; procedure, shortened: as §3
[28] = Clearance (0 to infinity) in cynomolgus monkey at 1 mg/kg, iv; assay type: ADME, organism-based, Macaca fascicularis; design: dose 1 mg/kg, route intravenous; settings: in vivo; procedure, shortened: as §1
Rattus norvegicus [29] = assay: Half life in Sprague-Dawley rat at 20 mg/kg, iv; assay type: ADME, organism-based; design: dose 20 mg/kg, route intravenous; settings: in vivo; procedure, shortened: as §3
[30] = AUC (0 to infinity) in cynomolgus monkey at 1 mg/kg, iv; assay type: ADME, organism-based, Macaca fascicularis; design: time infinity, dose 1 mg/kg, route intravenous; settings: plasma; procedure, shortened: as §6
[31] = AUC (0 to infinity) in Sprague-Dawley rat at 1.25 mg/kg, iv; assay type: ADME, organism-based; design: time infinity, dose 1.25 mg/kg, route intravenous; settings: plasma; procedure, shortened: as §4
[32] = Mean residential time (0 to infinity) in cynomolgus monkey at 1 mg/kg, iv; assay type: ADME, organism-based, Macaca fascicularis; design: dose 1 mg/kg, route intravenous; settings: in vivo; procedure, shortened: as §1
Mus musculus [33] = assay: Toxicity in mouse assessed as lethal effect at 50 mg/kg, iv; assay type: organism-based; design: dose 50 mg/kg, route intravenous; settings: in vivo; procedure, shortened: as §5

- Activity (Pseudomonas aeruginosa [2]): < 0.25 µg/mL
- Activity (Pseudomonas aeruginosa [3]): 2 µg/mL
- Activity (Pseudomonas aeruginosa [6]): 0.5 µg/mL
- solubility [16]: 9.2 µg/mL (≈ 16.3 µM)
Compound: CC(C)(C)c1csc(NC(=O)c2ccn3c(=O)c(/C=C/c4nnn[nH]4)c(N4CCC[C@@H](OC(N)=O)C4)nc3c2)n1

- Activity (Pseudomonas aeruginosa [2]): 8 µg/mL
- Activity (Pseudomonas aeruginosa [3]): > 16 µg/mL
- Activity (Pseudomonas aeruginosa [6]): 16 µg/mL
- Activity [16]: Not Active
Compound: CC(C)(C)c1csc(NC(=O)c2ccn3c(=O)c(/C=C/c4nnn[nH]4)c(N4CCC/C(=C\C(=O)NCC[N+](C)(C)CC(=O)[O-])C4)nc3c2)n1

- Activity (Pseudomonas aeruginosa [2]): 4 µg/mL
- Activity (Pseudomonas aeruginosa [3]): 8 µg/mL
- Activity (Pseudomonas aeruginosa [6]): 4 µg/mL
- solubility [16]: 860 µg/mL (≈ 1240 µM)
Compound: CC(C)(C)c1csc(NC(=O)c2ccn3c(=O)c(/C=C/c4nnn[nH]4)c(N4CCC[C@@H](CC(=O)NCC[N+](C)(C)CC(=O)[O-])C4)nc3c2)n1

- solubility [16]: 547 µg/mL
Compound: CC(C)(C)c1csc(NC(=O)c2ccn3c(=O)c(/C=C/c4nnn[nH]4)c(N4CCC[C@H](OC(=O)NCC[N+](C)(C)C)C4)nc3c2)n1

Continued, compound first:

Compound: CC(C)(C)c1csc(NC(=O)c2ccn3c(=O)c(/C=C/c4nnn[nH]4)c(N4CCC[C@@H](OC(=O)NCC[N+](C)(C)CC(=O)[O-])C4)nc3c2)n1
- clearance [1]: 10.7 mL/min/kg
- Activity (Pseudomonas aeruginosa [2]): 2 µg/mL
- Activity (Pseudomonas aeruginosa [3]): 4 µg/mL
- Vdss (Rattus norvegicus [4]): 1.712 L/kg
- AUC(0-inf) [5]: 3530 ng·h/mL
- Activity (Pseudomonas aeruginosa [6]): 2 µg/mL
- concentration at 2 h [7]: 8040 ng/mL
- MRT (Rattus norvegicus [8]): 72.9 min
- Vdss (Rattus norvegicus [9]): 3.049 L/kg
- Vd [10]: 0.414 L/kg
- t1/2 (Rattus norvegicus [11]): 10.8 min
- Vdss (Rattus norvegicus [12]): 1.71 L/kg
- concentration at 1 h [13]: 7640 ng/mL
- concentration at 1 h [14]: 1220 ng/mL
- half-life [15]: 24.6 min
- solubility [16]: 747 µg/mL (≈ 1080 µM)
- MRT (Rattus norvegicus [17]): 71.16 min
- half-life [18]: 16.8 min
- MRT inf [19]: 37.5 min
- t1/2 (Rattus norvegicus [20]): 13.8 min
- Activity (Mus musculus [21]): Non-toxic
- AUC(0-inf) [22]: 7890 ng·h/mL
- Vd [23]: 0.4 L/kg
- AUC(0-inf) [24]: 14200 ng·h/mL
- concentration at 2 h [25]: 1840 ng/mL
- MRT (Rattus norvegicus [26]): 72.54 min
- concentration at 2 h [27]: 262 ng/mL
- clearance [28]: 11.2 mL/min/kg
- t1/2 (Rattus norvegicus [29]): 15 min
- AUC(0-inf) [30]: 1490 ng·h/mL
- AUC(0-inf) [31]: 486 ng·h/mL
- MRT inf [32]: 36.8 min

Compound: CC(C)(C)c1csc(NC(=O)c2ccn3c(=O)c(/C=C/c4nnn[nH]4)c(N4CCC[C@@H](OC(=O)NCCC[N+](C)(C)CC(=O)[O-])C4)nc3c2)n1
- Activity (Pseudomonas aeruginosa [2]): 2 µg/mL
- Activity (Pseudomonas aeruginosa [3]): 4 µg/mL
- Activity (Pseudomonas aeruginosa [6]): 4 µg/mL
- solubility [16]: 610 µg/mL (≈ 862 µM)

Compound: CN(C)CCNC(=O)O[C@@H]1CCCN(c2nc3cc(C(=O)Nc4nc(C(C)(C)C)cs4)ccn3c(=O)c2/C=C/c2nnn[nH]2)C1
- Activity (Mus musculus [33]): Non-toxic
- Activity (Pseudomonas aeruginosa [2]): 1 µg/mL
- Activity (Pseudomonas aeruginosa [3]): 4 µg/mL
- Activity (Pseudomonas aeruginosa [6]): 2 µg/mL

Compound: CC(C)(C)c1csc(NC(=O)c2ccn3c(=O)c(/C=C/c4nnn[nH]4)c(N4CCC(OC(=O)NCC[N+](C)(C)CC(=O)[O-])CC4)nc3c2)n1
- Activity (Pseudomonas aeruginosa [2]): 4 µg/mL
- Activity (Pseudomonas aeruginosa [3]): 16 µg/mL
- Activity (Pseudomonas aeruginosa [6]): 8 µg/mL
- solubility [16]: 170 µg/mL (≈ 245 µM)

Compound: CC(C)(C)c1csc(NC(=O)c2ccn3c(=O)c(/C=C/c4nnn[nH]4)c(N4CCC[C@@H](OC(=O)NCC[N+](C)(C)CC(N)=O)C4)nc3c2)n1
- Activity (Pseudomonas aeruginosa [2]): 4 µg/mL
- Activity (Pseudomonas aeruginosa [3]): 4 µg/mL
- Activity (Pseudomonas aeruginosa [6]): 4 µg/mL
- solubility [16]: 95 µg/mL
- Activity (Mus musculus [21]): Non-toxic

Compound: CC(C)(C)c1csc(NC(=O)c2ccn3c(=O)c(/C=C/c4nnn[nH]4)c(N4CCC[C@@H](OC(=O)NCC[N+](C)(C)C)C4)nc3c2)n1
- Activity (Pseudomonas aeruginosa [2]): 2 µg/mL
- Activity (Pseudomonas aeruginosa [3]): 4 µg/mL
- Activity (Pseudomonas aeruginosa [6]): 2 µg/mL
